The source of these data is ChEMBL document CHEMBL4680373, “Evaluation of 5-(Trifluoromethyl)-1,2,4-oxadiazole-Based Class IIa HDAC Inhibitors for Huntington's Disease” (ACS Med Chem Lett, 2021).

One series addresses Histone deacetylase 5 (Homo sapiens, UniProt Q9UQL6). Put plainly: Inhibition of HDAC5 (unknown origin) using Boc Lys(TFA) as substrate by fluorogenic assay. The procedure, abridged: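 Biochemical HDAC isoform assay with the artificial fluorogenic substrate Boc-Lys-(TFA)-AMC, which is specific to class IIa enzymes and HDAC8. IC50 taken as the geometric mean of three experiments.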

The nature of series [1]: Inhibition of Class 1/2b HDAC in human Jurkat E6.1 cells using Boc-Lys-(Ac)-AMC as substrate by fluorogenic assay. Format: cell-based. Put shortly: (§1)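 Whole-cell assay in Jurkat E6.1 cells with artificial fluorogenic substrates: Boc-Lys-(TFA)-AMC for class IIa/HDAC8 activity, which in this line is mostly HDAC4, and Boc-Lys-(Ac)-AMC for class I/IIb activity. IC50 given as the geometric mean of three experiments.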

For another series, the target named is Histone deacetylase 4 (Homo sapiens, UniProt P56524). Kind of series: Inhibition of Class 2A HDAC4 in human Jurkat E6.1 cells using Boc-Lys-(TFA)-AMC as substrate by fluorogenic assay. Format: cell-based. The procedure, abridged:
as §1

A short description of series [2]: Oral bioavailability in C57BL/6J mouse at 11.5 mg/kg administered via gavage by LC-MS/MS analysis. In kind it is ADME, organism-based. Particulars: in vivo. Put shortly: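 Fed male C57Bl/6 mice dosed once intravenously at 3.3 mg/kg and by oral gavage at 11.5 mg/kg. Compound levels were quantified to derive PK parameters.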
For series [3], the target named is Muscarinic acetylcholine receptor M1 (Homo sapiens) (UniProt P11229). Put plainly: Displacement of [3H]pirenzapine from human recombinant M1 receptor at 10 uM incubated for 1 hr by radiometric scintillation counting analysis. Put shortly:
(§2)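 Broad selectivity panel of binding, cellular, functional and enzymatic assays run by a contract lab. Each test was done at a single 10 μM concentration and reported as percent inhibition.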
In general terms: Displacement assays read how much labelled ligand stays bound in the presence of the test substance.

For series [4], the target named is Muscarinic acetylcholine receptor M2 (Homo sapiens) (UniProt P08172). Kind of series: Displacement of [3H]AF-DX384 from human recombinant M2 receptor at 10 uM incubated for 1 hr by radiometric scintillation counting analysis. Put shortly: as §2
Series [5] concerns the target T1, Muscarinic acetylcholine receptor M3 (Homo sapiens, UniProt P20309). Kind of series: Displacement of [3H]4-DAMP from human recombinant M3 receptor at 10 uM incubated for 1 hr by radiometric scintillation counting analysis. The procedure, abridged:
as §2
Target sequence in this assay (P20309 whole entry, looked up): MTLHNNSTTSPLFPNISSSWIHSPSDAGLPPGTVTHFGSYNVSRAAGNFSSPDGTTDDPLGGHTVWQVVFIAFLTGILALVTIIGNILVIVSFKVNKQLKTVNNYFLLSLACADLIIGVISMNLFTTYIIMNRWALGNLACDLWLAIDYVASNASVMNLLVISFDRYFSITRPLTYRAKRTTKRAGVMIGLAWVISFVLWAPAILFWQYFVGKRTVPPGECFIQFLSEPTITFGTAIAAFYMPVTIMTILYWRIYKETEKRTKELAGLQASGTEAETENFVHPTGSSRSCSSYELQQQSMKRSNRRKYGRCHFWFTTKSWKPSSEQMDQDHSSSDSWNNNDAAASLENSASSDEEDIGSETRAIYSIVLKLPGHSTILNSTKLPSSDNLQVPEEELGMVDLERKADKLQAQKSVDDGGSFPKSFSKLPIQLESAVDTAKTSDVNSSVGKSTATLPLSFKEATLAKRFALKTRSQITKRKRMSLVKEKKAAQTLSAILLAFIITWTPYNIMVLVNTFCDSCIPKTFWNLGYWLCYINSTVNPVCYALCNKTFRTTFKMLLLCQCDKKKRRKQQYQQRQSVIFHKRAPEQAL

Series [6] concerns the target Muscarinic acetylcholine receptor M4 (Homo sapiens) (UniProt P08173). Kind of series: Displacement of [3H]4-DAMP from human recombinant M4 receptor at 10 uM incubated for 1 hr by radiometric scintillation counting analysis. The procedure, abridged: as §2
The target of series [7] is Sigma non-opioid intracellular receptor 1 (Homo sapiens) (UniProt Q99720). Kind of series: Displacement of [3H](+)-pentazocine from human sigma1 receptor at 10 uM incubated for 120 mins by radiometric scintillation counting analysis. Put shortly: as §2
The target of series [8] is Muscarinic acetylcholine receptor M1 (Homo sapiens, UniProt P11229). Put plainly: Displacement of [3H]pirenzapine from human recombinant M1 receptor incubated for 1 hr by radiometric scintillation counting analysis.
For series [9], the target named is T1, Muscarinic acetylcholine receptor M3. Put plainly: Displacement of [3H]4-DAMP from human recombinant M3 receptor incubated for 1 hr by radiometric scintillation counting analysis.
Target sequence in this assay (P20309 whole entry): as the sequence (P20309 whole entry, looked up) above
In a further series the target is Cytochrome P450 1A2 (Homo sapiens, UniProt P05177). Put plainly: Inhibition of CYP1A2 in human liver microsomes using phenacetin as substrate incubated for 30 mins by LC-MS/MS analysis. Format: ADME.
The target of the next series is Cytochrome P450 2C8 (Homo sapiens, UniProt P10632). Put plainly: Inhibition of CYP2C8 in human liver microsomes using amodiaquine as substrate incubated for 15 mins by LC-MS/MS analysis. Format: ADME.
A further series concerns the target Cytochrome P450 3A4 (Homo sapiens, UniProt P08684). Kind of series: Inhibition of CYP3A4 in human liver microsomes using midazolam as substrate incubated for 15 mins by LC-MS/MS analysis. Format: ADME. On the technique in general: Liver microsomes are a subcellular fraction often used to study metabolism.
Series [10] in a line: Toxicity in CBAxC57BL/6J mouse assessed as effect on body weight at 10 to 100 mg/kg, po bid for 14.5 days. Format: organism-based. The settings on record: in vivo, 348 h, dose 10-100 mg/kg, time 14.5 day. Put shortly: (§3)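 R6/2 HD mice and wild-type littermates, male and female, were dosed orally b.i.d. at 10, 30 or 100 mg/kg or with vehicle for 14.5 days. Vehicle was 10% (w/v) hydroxypropyl-β-cyclodextrin in 50 mM citrate buffer. Body weight, body temperature, passive observations and active manipulation scores were recorded. Blood and brain were collected 2 h after the final dose.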

A short description of series [11]: Toxicity in CBAxC57BL/6J mouse assessed as effect on head tremor at 10 to 100 mg/kg, po bid for 14.5 days. Particulars: in vivo, 348 h, dose 10-100 mg/kg, time 14.5 day. In kind it is organism-based. Put shortly: as §3
Series [12] is described as follows: Toxicity in CBAxC57BL/6J mouse assessed as effect on seizure at 10 to 100 mg/kg, po bid for 14.5 days. In kind it is organism-based. The settings on record: in vivo, 348 h, dose 10-100 mg/kg, time 14.5 day. Put shortly: as §3
Series [13] in a line: Toxicity in CBAxC57BL/6J mouse assessed as effect on retropulsion at 10 to 100 mg/kg, po bid for 14.5 days. In kind it is organism-based. The settings on record: in vivo, 348 h, dose 10-100 mg/kg, time 14.5 day. Put shortly: as §3
Series [14] is described as follows: Toxicity in CBAxC57BL/6J mouse assessed as effect on irritability at 10 to 100 mg/kg, po bid for 14.5 days. Format: organism-based. The settings on record: in vivo, 348 h, dose 10-100 mg/kg, time 14.5 day. The procedure, abridged:
as §3

Series [15] can be described thus: Toxicity in CBAxC57BL/6J mouse assessed as effect on seizure by tail at 10 to 100 mg/kg, po bid for 14.5 days. Format: organism-based. Particulars: in vivo, 348 h, dose 10-100 mg/kg, time 14.5 day. The procedure, abridged:
as §3

Chain of Cytochrome P450 3A4 (P08684 whole entry): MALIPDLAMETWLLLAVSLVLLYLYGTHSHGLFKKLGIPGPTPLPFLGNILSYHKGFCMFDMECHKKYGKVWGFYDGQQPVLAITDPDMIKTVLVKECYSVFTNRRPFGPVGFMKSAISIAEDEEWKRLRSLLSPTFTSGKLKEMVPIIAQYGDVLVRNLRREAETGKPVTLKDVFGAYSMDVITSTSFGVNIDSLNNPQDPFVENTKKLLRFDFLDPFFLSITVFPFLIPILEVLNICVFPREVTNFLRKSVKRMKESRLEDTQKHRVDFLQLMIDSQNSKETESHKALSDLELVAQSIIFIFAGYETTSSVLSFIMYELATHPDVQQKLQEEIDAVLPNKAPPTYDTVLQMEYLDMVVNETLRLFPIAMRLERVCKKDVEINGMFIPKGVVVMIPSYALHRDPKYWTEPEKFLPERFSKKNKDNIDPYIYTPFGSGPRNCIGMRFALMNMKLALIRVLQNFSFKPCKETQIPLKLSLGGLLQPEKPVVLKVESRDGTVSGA
Chain of Muscarinic acetylcholine receptor M4 (Homo sapiens) (P08173 whole entry): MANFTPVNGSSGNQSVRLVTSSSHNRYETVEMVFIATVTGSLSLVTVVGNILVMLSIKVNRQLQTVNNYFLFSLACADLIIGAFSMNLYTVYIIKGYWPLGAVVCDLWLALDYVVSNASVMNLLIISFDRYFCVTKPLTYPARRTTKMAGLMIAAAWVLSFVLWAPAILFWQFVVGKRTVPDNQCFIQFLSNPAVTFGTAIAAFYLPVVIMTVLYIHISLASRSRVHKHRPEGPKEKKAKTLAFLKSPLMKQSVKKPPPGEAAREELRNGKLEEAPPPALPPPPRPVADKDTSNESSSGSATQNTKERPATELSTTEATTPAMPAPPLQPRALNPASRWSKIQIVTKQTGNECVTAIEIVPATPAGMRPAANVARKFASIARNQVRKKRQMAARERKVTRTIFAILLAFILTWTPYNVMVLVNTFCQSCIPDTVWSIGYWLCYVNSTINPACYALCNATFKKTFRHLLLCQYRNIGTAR
Chain of Muscarinic acetylcholine receptor M2 (Homo sapiens) (P08172 whole entry): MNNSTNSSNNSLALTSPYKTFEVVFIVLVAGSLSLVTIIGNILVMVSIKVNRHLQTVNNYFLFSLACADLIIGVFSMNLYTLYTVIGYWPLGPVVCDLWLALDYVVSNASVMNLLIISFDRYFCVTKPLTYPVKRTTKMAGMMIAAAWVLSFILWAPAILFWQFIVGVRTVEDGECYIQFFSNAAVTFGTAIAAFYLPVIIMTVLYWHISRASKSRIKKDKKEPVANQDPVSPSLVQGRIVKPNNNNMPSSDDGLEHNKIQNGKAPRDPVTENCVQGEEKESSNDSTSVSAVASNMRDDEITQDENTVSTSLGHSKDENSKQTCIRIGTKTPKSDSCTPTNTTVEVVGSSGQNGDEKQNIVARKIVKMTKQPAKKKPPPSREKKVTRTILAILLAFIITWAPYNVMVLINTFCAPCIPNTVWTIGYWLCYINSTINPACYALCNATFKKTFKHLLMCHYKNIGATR
Chain of Cytochrome P450 1A2 (P05177 whole entry): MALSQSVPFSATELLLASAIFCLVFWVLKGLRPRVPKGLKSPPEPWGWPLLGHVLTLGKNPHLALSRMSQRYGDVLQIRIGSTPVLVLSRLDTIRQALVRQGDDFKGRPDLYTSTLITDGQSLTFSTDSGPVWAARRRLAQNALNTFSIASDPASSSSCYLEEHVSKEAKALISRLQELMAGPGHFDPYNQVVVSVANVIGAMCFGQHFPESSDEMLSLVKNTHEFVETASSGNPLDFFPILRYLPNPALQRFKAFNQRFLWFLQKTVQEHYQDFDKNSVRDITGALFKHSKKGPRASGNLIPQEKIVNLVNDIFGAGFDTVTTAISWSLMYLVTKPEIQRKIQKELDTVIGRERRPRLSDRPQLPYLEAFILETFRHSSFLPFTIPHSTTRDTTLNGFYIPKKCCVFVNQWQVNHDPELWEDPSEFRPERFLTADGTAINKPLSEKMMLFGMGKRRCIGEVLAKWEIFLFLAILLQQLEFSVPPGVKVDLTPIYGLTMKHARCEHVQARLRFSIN
Chain of Sigma non-opioid intracellular receptor 1 (Homo sapiens) (Q99720 whole entry): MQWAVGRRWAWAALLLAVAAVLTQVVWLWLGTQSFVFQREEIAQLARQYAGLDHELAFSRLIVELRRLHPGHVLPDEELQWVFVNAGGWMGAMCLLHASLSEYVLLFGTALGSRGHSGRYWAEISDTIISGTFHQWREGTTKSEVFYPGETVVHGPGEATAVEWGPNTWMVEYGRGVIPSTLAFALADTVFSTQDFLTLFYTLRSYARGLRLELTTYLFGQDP
Chain of Cytochrome P450 2C8 (P10632 whole entry): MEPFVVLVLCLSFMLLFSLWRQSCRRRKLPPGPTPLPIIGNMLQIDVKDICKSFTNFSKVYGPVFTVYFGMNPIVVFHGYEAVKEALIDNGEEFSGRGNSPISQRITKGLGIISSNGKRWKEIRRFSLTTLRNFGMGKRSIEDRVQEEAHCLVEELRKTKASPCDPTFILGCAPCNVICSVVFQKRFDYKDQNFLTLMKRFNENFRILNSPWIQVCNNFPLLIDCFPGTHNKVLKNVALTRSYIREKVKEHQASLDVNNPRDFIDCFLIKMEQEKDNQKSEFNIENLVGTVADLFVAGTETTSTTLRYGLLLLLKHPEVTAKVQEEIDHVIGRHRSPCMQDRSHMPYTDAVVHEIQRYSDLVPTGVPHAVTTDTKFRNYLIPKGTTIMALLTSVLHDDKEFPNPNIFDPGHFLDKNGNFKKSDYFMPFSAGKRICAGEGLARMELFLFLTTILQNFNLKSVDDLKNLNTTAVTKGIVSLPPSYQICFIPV
Chain of Muscarinic acetylcholine receptor M1 (P11229 whole entry): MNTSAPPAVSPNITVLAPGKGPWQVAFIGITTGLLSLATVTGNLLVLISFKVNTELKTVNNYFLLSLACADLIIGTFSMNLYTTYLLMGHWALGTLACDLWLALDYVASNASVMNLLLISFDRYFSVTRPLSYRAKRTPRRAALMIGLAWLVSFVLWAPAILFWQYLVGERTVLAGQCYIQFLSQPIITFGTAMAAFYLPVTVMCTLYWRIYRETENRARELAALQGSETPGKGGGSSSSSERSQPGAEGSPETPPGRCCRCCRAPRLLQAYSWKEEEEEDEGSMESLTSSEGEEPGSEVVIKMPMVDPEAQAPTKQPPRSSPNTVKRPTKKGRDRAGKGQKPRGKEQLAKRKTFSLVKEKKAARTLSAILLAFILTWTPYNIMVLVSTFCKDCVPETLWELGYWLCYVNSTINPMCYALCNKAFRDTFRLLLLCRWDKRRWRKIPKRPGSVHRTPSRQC
Chain of Muscarinic acetylcholine receptor M1 (Homo sapiens) (P11229 whole entry): as above
Chain of Histone deacetylase 5 (Q9UQL6 whole entry, canonical isoform): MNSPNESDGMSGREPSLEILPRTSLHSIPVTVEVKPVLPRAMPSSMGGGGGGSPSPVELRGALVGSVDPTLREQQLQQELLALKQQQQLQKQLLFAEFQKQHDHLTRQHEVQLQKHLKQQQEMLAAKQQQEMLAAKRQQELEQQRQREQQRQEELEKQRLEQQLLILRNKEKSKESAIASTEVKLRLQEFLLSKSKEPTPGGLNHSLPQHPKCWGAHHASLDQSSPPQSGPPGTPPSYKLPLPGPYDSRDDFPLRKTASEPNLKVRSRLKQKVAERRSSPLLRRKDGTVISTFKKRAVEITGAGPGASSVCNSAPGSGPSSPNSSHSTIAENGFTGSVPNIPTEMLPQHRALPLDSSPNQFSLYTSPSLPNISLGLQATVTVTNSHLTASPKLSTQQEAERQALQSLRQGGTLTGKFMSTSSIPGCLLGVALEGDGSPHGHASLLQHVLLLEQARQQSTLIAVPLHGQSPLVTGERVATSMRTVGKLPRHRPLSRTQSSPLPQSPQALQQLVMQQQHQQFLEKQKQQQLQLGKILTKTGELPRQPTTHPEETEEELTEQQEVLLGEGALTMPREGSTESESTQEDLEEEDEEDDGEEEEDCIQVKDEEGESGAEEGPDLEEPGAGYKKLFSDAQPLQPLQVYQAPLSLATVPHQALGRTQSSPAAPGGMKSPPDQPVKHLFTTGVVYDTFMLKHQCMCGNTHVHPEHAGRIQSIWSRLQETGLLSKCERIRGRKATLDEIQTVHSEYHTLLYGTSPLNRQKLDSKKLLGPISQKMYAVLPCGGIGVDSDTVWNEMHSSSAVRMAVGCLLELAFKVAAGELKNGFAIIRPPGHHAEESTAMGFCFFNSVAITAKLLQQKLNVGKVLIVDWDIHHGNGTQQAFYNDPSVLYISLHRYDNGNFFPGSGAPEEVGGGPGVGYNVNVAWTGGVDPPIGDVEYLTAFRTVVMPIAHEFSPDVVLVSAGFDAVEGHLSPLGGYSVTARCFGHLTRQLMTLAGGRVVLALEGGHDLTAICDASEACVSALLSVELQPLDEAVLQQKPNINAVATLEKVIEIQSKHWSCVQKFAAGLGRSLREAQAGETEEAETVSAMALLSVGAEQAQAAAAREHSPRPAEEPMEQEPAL

As usually defined, the IC50 is the concentration needed to halve the response being measured. One may read the bioavailability as the share of a dose that reaches the circulation, judged against a reference dose that is usually intravenous. By inhibition is commonly meant the share of the control response that was lost under treatment. As usually defined, the Kd is the free concentration of one partner at which half of the binding sites on the other are occupied at equilibrium, for simple one-to-one binding. As for `C[C@H](CN1CCC[C@@H]1C)NC(=O)c1ccc(-c2noc(C(F)(F)F)n2)cc1`, the 50% inhibitory concentration (IC50) against Histone deacetylase 5 is 0.02 µM; in series [1], 5 µM; at Histone deacetylase 4 it was 0.04 µM; at Cytochrome P450 1A2, greater than 50 µM; against Cytochrome P450 2C8, greater than 50 µM; on Cytochrome P450 3A4 it was greater than 50 µM. The compound further registered a bioavailability in series [2] of 100%. The inhibition in series [3] was greater than 80%; in [4] it was greater than 80%; in series [5] it was greater than 80%; in series [6] it was greater than 80%; in series [7] it was greater than 50%. Further, the Kd in series [8] and in series [9] was greater than 5 µM throughout. In addition, the Activity entry in series [10], in series [11], in series [12], in series [13], in [14] and in series [15] was “Non-Toxic” throughout.
